Laboratory results as given in ChEMBL document CHEMBL4177542, “A New Combination of a Pleuromutilin Derivative and Doxycycline for Treatment of Multidrug-Resistant Acinetobacter baumannii” (J Med Chem, 2017).
Converted amounts (≈) assume the structure as drawn.

Key:
Acinetobacter baumannii [1] = assay: Potentiation of doxycycline-induced antimicrobial activity against Acinetobacter baumannii ATCC 19606 at 0.40 ug/ml in presence of 0.05 ug/ml doxycycline by microdilution broth checkerboard method; assay type: functional, ATCC 19606 = CIP 70.34 = JCM 6841
Summary of the method: (§1)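 A. baumannii ATCC 19606 in a broth microdilution checkerboard with doxycycline, 96 concentration combinations. ΣFIC = C_A/MIC_A + C_B/MIC_B, taken for wells at the growth/no-growth interface; ΣFIC <0.5 counts as synergy.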

Acinetobacter baumannii [2] = assay: Synergistic antibacterial activity against Acinetobacter baumannii ATCC 19606 at 60:1 compound to doxycycline ratio after 48 hrs by resazurin dye based microdilution broth checkerboard method; assay type: functional; details: ATCC 19606 = CIP 70.34 = JCM 6841, 48 h
Summary of the method: (§2)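 Checkerboard broth microdilution of drug pairs in tryptic soy broth on mid-log cultures (OD 0.5), 48 h at 37 °C. Growth read by resazurin (pink growth, blue no growth). MBC is blue retained over 4 h, CFU plating where needed. ΣFIC = C_A/MIC_A + C_B/MIC_B, taken at the growth/no-growth interface wells; ΣFIC <0.5 counts as synergy.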

Acinetobacter baumannii [3] = assay: Growth inhibition of Acinetobacter baumannii ATCC 19606 after 48 hrs by resazurin dye based microdilution method; assay type: functional; details: ATCC 19606 = CIP 70.34 = JCM 6841, 48 h
Summary of the method: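 A. baumannii ATCC 19606 grown in tryptic soy broth, 37 °C with shaking, to mid-log (OD 0.5). Cultures treated with serial dilutions of inhibitor (DMSO stock 1 mg/100 μL), 48 h at 37 °C. Resazurin then added, 1 h at 37 °C with shaking. MIC is the lowest concentration staying blue; MBC is blue retained over 4 h, with CFU plating if needed (99.9% kill).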

[4] = Safety index, ratio of compound IC50 to valnemulin IC50 for African green monkey Vero cells; assay type: ADME, cell-based; details: chlorocebus sabaeus, read-out: Ratio IC50
Escherichia coli [5] = assay: Synergistic bactericidal activity against Escherichia coli ATCC 10798 at 2:1 compound to doxycycline ratio after 48 hrs by resazurin dye based microdilution broth checkerboard method; assay type: functional; details: ATCC 10798, 48 h, read-out: MBC99.9; summary of the method: as §2
Pseudomonas aeruginosa [6] = assay: Growth inhibition of Pseudomonas aeruginosa ATCC 27853 after 48 hrs by resazurin dye based microdilution method; assay type: functional; details: ATCC 27853, 48 h
Summary of the method: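 Broth microdilution in tryptic soy broth. Mid-log cultures (OD600 0.5) treated with serial dilutions from a DMSO stock (1 mg per 100 μL) for 48 h at 37 °C. Resazurin (stock 0.02%) then added for 1 h at 37 °C. MIC is the lowest concentration staying blue; MBC is blue retained over 4 h (99.9% kill), with CFU plating when needed.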

Acinetobacter baumannii [7] = assay: Potentiation of doxycycline-induced antimicrobial activity against Acinetobacter baumannii ATCC 19606 at 0.2 ug/ml in presence of 0.025 ug/ml doxycycline by microdilution broth checkerboard method; assay type: functional, ATCC 19606 = CIP 70.34 = JCM 6841; summary of the method: as §1
Acinetobacter baumannii [8] = assay: Synergistic antibacterial activity against Acinetobacter baumannii ATCC 19606 infected in C57BL/6 mouse assessed as survival rate at compound to doxycycline ratio of 35:1 at 2 mg/kg, ip administered as single dose measured for 5 days (reference value: <20%); assay type: functional; details: ATCC 19606 = CIP 70.34 = JCM 6841, ip, 120 h
Summary of the method: (§3)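 C57BL/6 mice (n = 5 per group; 4 untreated controls) infected intraperitoneally with A. baumannii ATCC19606 grown at 37 °C and collected by centrifugation, at a dose giving 75% death. Single intraperitoneal dose (2 to 60 mg/kg) given 1 h after infection. Mice monitored for 5 days, with death as the end point; survival rate recorded.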

Escherichia coli [9] = assay: Synergistic antibacterial activity against Escherichia coli ATCC 10798 at 35:1 compound to doxycycline ratio after 48 hrs by resazurin dye based microdilution broth checkerboard method; assay type: functional; details: ATCC 10798, 48 h; summary of the method: as §2
[10] = Solubility of the compound in water at 10 mg after 24 hrs by HPLC based shake flask method; assay type: physicochemical
Pseudomonas aeruginosa [11] = assay: Growth inhibition of Pseudomonas aeruginosa ATCC 27853 at 2:1 compound to doxycycline ratio after 48 hrs by resazurin dye based microdilution method; assay type: functional; details: ATCC 27853, 48 h; summary of the method: as §2
[12] = Half life in Sprague-Dawley rat liver microsomes at 500 ng/ml by LC/MS analysis; assay type: ADME, microsome
Summary of the method: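 Pooled Sprague-Dawley rat liver microsomes at 1 mg/mL protein in 100 mM phosphate, pH 7.4. Compound at 500 ng/mL final; verapamil as positive control. Pre-equilibrated 5 min at 37 °C, then 1 mM NADPH added. Triplicate samples at 0, 5, 10, 20, 30, 45 and 60 min, quenched in 4 volumes of cold methanol, analysed by LC-MS.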

Acinetobacter baumannii [13] = assay: Synergistic antibacterial activity against multidrug-resistant Acinetobacter baumannii ATCC […] at 60:1 compound to doxycycline ratio after 48 hrs by resazurin dye based microdilution broth checkerboard method; assay type: functional; details: ATCC BAA 18002, 48 h
Summary of the method: (§4)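 Microdilution broth checkerboard of the compound combined with doxycycline, using the resazurin broth method (48 h, 37 °C, blue = no growth). ΣFIC = C_A/MIC_A + C_B/MIC_B, taken at the growth–no growth interface wells; ΣFIC below 0.5 is scored as synergy. MBC for the fixed-ratio combinations read as the 4 h resazurin endpoint.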

Acinetobacter baumannii [14] = assay: Synergistic antibacterial activity against multidrug-resistant Acinetobacter baumannii ATCC […] at 35:1 compound to doxycycline ratio after 48 hrs by resazurin dye based microdilution broth checkerboard method; assay type: functional; details: ATCC BAA 18002, 48 h; summary of the method: as §4
Acinetobacter baumannii [15] = assay: Synergistic antibacterial activity against Acinetobacter baumannii ATCC 19606 infected in C57BL/6 mouse assessed as survival rate at compound to doxycycline ratio of 35:1 at 20 mg/kg, ip administered as single dose measured for 5 days (reference value: <20%); assay type: functional; details: ATCC 19606 = CIP 70.34 = JCM 6841, ip, 120 h; summary of the method: as §3
Klebsiella pneumoniae = assay: Synergistic antibacterial activity against Klebsiella pneumoniae ATCC 8047 at 35:1 compound to doxycycline ratio after 48 hrs by resazurin dye based microdilution broth checkerboard method; assay type: functional; details: ATCC 8047, 48 h; summary of the method: as §2
Acinetobacter baumannii [16] = assay: Synergistic antibacterial activity against Acinetobacter baumannii ATCC 19606 infected in C57BL/6 mouse assessed as survival rate at compound to doxycycline ratio of 35:1 at 60 mg/kg, ip administered as single dose measured for 5 days (reference value: <20%); assay type: functional; details: ATCC 19606 = CIP 70.34 = JCM 6841, ip, 120 h; summary of the method: as §3
Acinetobacter baumannii [17] = assay: Potentiation of doxycycline-induced antimicrobial activity against Acinetobacter baumannii ATCC 19606 at 0.40 ug/ml in presence of 0.025 ug/ml doxycycline by microdilution broth checkerboard method; assay type: functional, ATCC 19606 = CIP 70.34 = JCM 6841; summary of the method: as §1
[18] = Protein binding in rat plasma at 500 to 5000 ng/ml after 4 hrs by LC/MS analysis; assay type: ADME, cell-free
Summary of the method: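 Equilibrium dialysis (MWCO 6000–8000) of Sprague-Dawley rat plasma (lithium heparin) spiked at 500 and 5000 ng/mL, in duplicate, against isotonic phosphate buffer pH 7.4. 4 h at 37 °C, about 100 rpm. Methanol with internal standard, LC-MS. Free fraction = buffer/plasma concentration; reported as % bound. Verapamil as reference.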

Pseudomonas aeruginosa [19] = assay: Synergistic antibacterial activity against Pseudomonas aeruginosa ATCC 27853 at 35:1 compound to doxycycline ratio after 48 hrs by resazurin dye based microdilution broth checkerboard method; assay type: functional; details: ATCC 27853, 48 h; summary of the method: as §4
Acinetobacter baumannii [20] = assay: Antibacterial activity against Acinetobacter baumannii ATCC 19606 infected in C57BL/6 mouse assessed as survival rate at 4 mg/kg, ip administered as single dose measured for 5 days (reference value: <20%); assay type: functional; details: ATCC 19606 = CIP 70.34 = JCM 6841, ip, 120 h; summary of the method: as §3

For C=C[C@]1(C)C[C@@H](OC(=O)CSC(C)(C)CNC(=O)[C@H](N)C(C)C)[C@]2(C)[C@H](C)CC[C@]3(CC[C@@H](O)[C@H]32)[C@@H](C)[C@@H]1O, the “fractional inhibitory concentration index (FICI)” value (Acinetobacter baumannii [1]) was 0.31, the MIC (Acinetobacter baumannii [2]) was 0.5 µg/mL and the MIC (Acinetobacter baumannii [3]) was 1.75 µg/mL (≈ 3.09 µM). For the same compound, the selectivity ratio [4] was 2.85, the MBC (Escherichia coli [5]) was 1.56 µg/mL and the MIC (Pseudomonas aeruginosa [6]) was greater than 25 µg/mL. The “fractional inhibitory concentration index (FICI)” value (Acinetobacter baumannii [7]) was 0.16, the survival at 2 mg/kg (Acinetobacter baumannii [8]) was 60% and the MIC (Escherichia coli [9]) was 0.25 µg/mL. The solubility [10] was “Soluble”, the MIC (Pseudomonas aeruginosa [11]) was 6.25 µg/mL and the t1/2 [12] was greater than 1 h. For the same compound, the MIC (Acinetobacter baumannii [13]) was 1.56 µg/mL, the MIC (Acinetobacter baumannii [14]) was 1.56 µg/mL and the survival at 20 mg/kg (Acinetobacter baumannii [15]) was 100%. For the same compound, the MIC (Klebsiella pneumoniae) was 0.78 µg/mL, the survival at 60 mg/kg (Acinetobacter baumannii [16]) was 100% and the “fractional inhibitory concentration index (FICI)” value (Acinetobacter baumannii [17]) was 0.19. The PPB [18] was 76.9%, the MIC (Pseudomonas aeruginosa [19]) was 12.5 µg/mL and the survival at 4 mg/kg (Acinetobacter baumannii [20]) was 80%.
